KCNK9 inh: inhibitors of human KCNK9 two-pore domain potassium channel | 1.2% of 310,000 active | B-score at 10 µM | HEK293 KCNK9, FluxOR thallium flux fluorescence; hits give low values;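 active means ratio B-score over 3 SD below the library mean, with starting fluorescence within 5 SD of its mean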;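 further: negative B-score means less thallium flux so channel inhibition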
Target sequence (Q9NPC2 whole entry, looked up, the tested form may be a part): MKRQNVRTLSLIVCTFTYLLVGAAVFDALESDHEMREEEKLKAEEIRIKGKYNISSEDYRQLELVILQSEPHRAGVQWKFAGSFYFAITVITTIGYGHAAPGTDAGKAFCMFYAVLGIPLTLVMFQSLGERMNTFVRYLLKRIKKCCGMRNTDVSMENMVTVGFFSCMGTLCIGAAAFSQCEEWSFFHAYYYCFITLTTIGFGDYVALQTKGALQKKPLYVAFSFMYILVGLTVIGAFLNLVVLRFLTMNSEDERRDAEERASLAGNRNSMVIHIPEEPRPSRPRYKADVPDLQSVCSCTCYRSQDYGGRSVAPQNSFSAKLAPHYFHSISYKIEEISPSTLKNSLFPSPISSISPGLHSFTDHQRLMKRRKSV
KCNK3 block: human KCNK3 channel inhibition, primary screen. O14649. CHO-KCNK3 thallium flux, FluxOR fluorescence; hits give low values. B-score at 10 µM. 0.84% of 340,000 active. AID 602410;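 active means B-score under library mean minus 4 SD, starting fluorescence ratio at most library mean plus 5 SD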;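 further: more negative B-score means stronger inhibition of thallium flux through KCNK3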
Kir21 block: Kir2.1 (mouse) channel inhibition. AID 1672. B-score at 10 µM. HEK293-Kir2.1, FluxOR thallium flux fluorescence; hits give low values. 0.85% of 310,000 active. P35561;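 active means fluorescence ratio B-score at or below minus 3 SD of library scores, with starting-brightness B-score within 2 SD, cut at about -4.2 in these data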;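 further: channel flux triggered by added potassium and thallium sulfate stimulus; B-score of peak minus minimum fluorescence over baseline after thallium stimulus; more negative B-score means stronger Kir2.1 block with less thallium influx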
hERG rescue: hERG (human) protection from proarrhythmic block; Q12809; CHO-hERG, FluxOR thallium flux, dofetilide IC70 present; activation (rescue from dofetilide block), less the hit threshold, % at 10 µM; 0.51% of 310,000 active; AID 1511;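 active means activation above the mean of controls blocked by dofetilide plus 5 SD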;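 further: thallium influx through hERG after potassium depolarization seen as dye fluorescence rise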
KCNQ1 inh: blocks the human KCNQ1 potassium channel | P51787 | CHO-K1 KCNQ1, FluxOR thallium flux fluorescence; hits give high values | B-score at 10 µM | 1.3% of 310,000 active;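 active means compounds whose thallium flux B-score, printed positive for inhibition, exceeds three library SD while starting fluorescence stays within three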;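 further: channel opened by potassium depolarization with thallium stimulus after 20 min compound exposure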
KCNQ1 pot: human KCNQ1 channel potentiation or activation; P51787; CHO-K1 KCNQ1, thallium flux FluxOR fluorescence; hits give high values; B-score at 10 µM; 0.35% of 310,000 active;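 active means fluorescence ratio B-score, a plate-corrected score, at least three library SD, with initial intensity B-score within 5 SD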
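assay system = CHO-K1 cells stably expressing KCNQ1 | medium = assay buffer, equal DMSO in all wells | timing = 37 °C overnight plating, 90-min dark dye load, 20-min compound pretreatment | measured by = kinetic FluxOR thallium fluorescence, 10-s 1-Hz baseline, 110-s post-stimulus read | measure = fluorescence change relative to baseline, converted to B score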
* = called active by the depositor; i = inactive; x = not tested or not shown. Compounds with a hit are over-represented: about 3.8% of the library has one in this group of screens.

SMILES	KCNK9 inh	KCNK3 block	Kir21 block	hERG rescue	KCNQ1 inh	KCNQ1 pot
O=C1CSC(c2cccnc2)N1Cc1ccc(Cl)cc1Cl (centres undefined)	i	i	-4.4*	-3	i	i
CC(C)CC(C(=O)NC1CCCCC1)N(Cc1cccs1)C(=O)c1snc(C(N)=O)c1N (centres undefined)	i	i	0.55	-21	8*	i
CCN(CC)CC(O)COC(c1ccccc1)c1ccccc1 (centres undefined)	i	i	0.28	-5	i	i
CC(C)c1nc2sc3c(=O)[nH]c(=S)[nH]c3c2c2c1CCC2	i	x	2.3	-3	i	21*
Cc1ccc(C(=O)Nc2ccccc2C(=O)O)cc1S(=O)(=O)NCc1ccccc1	i	i	0.26	-7	i	i
COc1ccc(CC(CC(=O)O)C(=O)Nc2ccc(Cl)c(Cl)c2)cc1 (centres undefined)	i	i	2.4	-5	i	i
CCOc1ccccc1N1CCN(C(=S)NC(=O)C23CC4CC(CC(C4)C2)C3)CC1	i	i	-0.45	-6	i	i
COc1ccc(C[C@H]2CN3C(=NC[C@@H]3C(C)C)N2CCNC(=O)c2ccc(C)c(Br)c2)cc1	i	i	-6.5*	-18	i	i
Cc1cccc2cc3c(N)c(C#N)sc3nc12	i	i	-2.2	-13	i	i
N#CC(C#N)=Cc1c(N2CCN(c3ccccc3)CC2)nc2ccccn2c1=O	i	i	-0.12	-8	i	i
N=c1oc2ccc([N+](=O)[O-])cc2cc1C(=O)NCc1ccccc1	i	i	0.94	-4	i	i
O=C(O)CCCCCCC1C(=O)NC(=O)N1CCC(O)C1CCCCC1 (centres undefined)	i	i	0.24	-4	i	i
Cc1ccc(NC(=O)CC(O)(C(F)(F)F)C(F)(F)F)c(Br)c1	i	i	2.4	-11	6*	i
O=C(NC(=S)Nc1cccc(Cl)c1N1CCCCC1)c1cccs1	i	i	-2.3	7.2*	i	24*
CCOC(=O)/C(C#N)=C/c1ccc(SC)cc1	i	i	0.84	42*	i	i
CC(CC(=O)Nc1cccc(S(=O)(=O)N2CCCCC2)c1)c1ccccc1 (centres undefined)	x	i	x	x	x	x
C[C@@H](N)C(=O)NC[C@H]1O[C@@H](n2cnc3c(N)ncnc32)[C@H](O)[C@@H]1O	x	i	x	x	x	x
CC(C)COc1cccc(C(=O)NC2(C)CCS(=O)(=O)C2)c1 (centres undefined)	i	i	2	-13	i	i
CN(C)c1cc(N/N=C/c2ccc(Cl)cc2)nc(N(C)C)n1	i	i	-0.28	-11	7*	i
c1cc2c(cc1C1CCCCC1)c1c3n2CCCNC3CCC1 (centres undefined)	i	i	-4.3*	-30	i	i
CC/C(C)=N/NC(=O)c1[nH]c2ccc(C)cc2c1-c1ccccc1	i	i	-0.87	5.5*	i	i
N#CCCN(Cc1cccnc1)C(=S)NC(=O)C1CC1	i	x	-0.35	-1	i	i
O=C1C=CC(=O)C(C2=C3C(=O)N(CCc4ccccc4)CC(=O)N3CCC2)=C1	i	x	-7*	-37	i	i
COc1ccc(CC(=O)NCC2CCCN(Cc3ccccc3Cl)C2)cc1 (centres undefined)	i	i	-1.2	-1	i	i
Cc1cc(N/N=C/c2c(O)ccc3ccccc23)nc(-c2ccccc2O)n1	i	i	2.1	-13	10*	i
SMILES	KCNK9 inh	KCNK3 block	Kir21 block	hERG rescue	KCNQ1 inh	KCNQ1 pot
O=S(=O)(c1ccc(SCc2ccc(Cl)cc2)nc1)N1CCCC1	x	i	x	x	x	x
Oc1c(Cl)cc(Cl)cc1C=Nc1ccc2c(c1)OCCO2	i	i	3.2	1	i	8*
CSc1ncnc2ncn(C)c12	x	i	x	x	x	x
Cc1ccccc1N(C(=O)c1snc(C(N)=O)c1N)C(C(=O)NC1CCCCC1)c1ccc(O)cc1 (centres undefined)	i	i	-1	-9	6*	i
CCOC(=O)c1c(-c2ccccc2)oc2ccc(O)c(CN3CCN(C)CC3)c12	i	i	-9.3*	-7	i	i
c1ccc2oc(-c3[nH]ncc3CN3CCSCC3)cc2c1	i	i	-0.8	-17	i	i
CCOC(=O)CSc1nc2c(sc3ccccc32)c(=O)n1CCCN1CCOCC1	i	i	-0.87	4.9*	i	i
O=C(NCCS(=O)(=O)N1CCCCCC1)c1ccc(F)cc1	i	i	-0.3	-14	i	i
COc1cccc(C(=O)Nc2cccc3cccnc23)c1OC	i	i	-0.73	-1	i	i
Cc1ccc(C)c(OCCC(=O)OCC(=O)Nc2cc(S(=O)(=O)N3CCCCC3)ccc2C)c1	x	-10*	x	x	x	x
COc1cc2c(cc1OC)CN(C(=O)c1sccc1C)CC2	i	i	-1.6	8.7*	i	i
O=C(Cc1ccc2c(c1)OCCO2)Nc1ccc(Cl)c(S(=O)(=O)N2CCOCC2)c1	x	i	x	x	x	x
O=C(CCc1nc2ccccc2c(=O)[nH]1)Nc1cc(C(F)(F)F)ccc1N1CCOCC1	i	i	-0.5	-7	i	i
COc1ccc(NC(=O)CC2C(=O)N(C)C(=S)N2CCc2ccc(F)cc2)cc1 (centres undefined)	i	i	1.2	-8	i	i
COC(=O)c1ccccc1NC(=S)N(Cc1ccc2c(c1)OCO2)Cc1cc2ccc(C)cc2[nH]c1=O	i	i	-0.01	-7	6*	i
S=C(Nc1ccc(Br)cc1)NC1CCCC1	i	i	-1.1	-4	i	i
CN1CCN(c2ccc(Nc3ccnc4cc(Cl)ccc34)cc2)CC1	i	i	-6.8*	-7	i	i
C=C(C1=CCN(S(=O)(=O)C(C)(C)C)[C@@H]1CCO)c1ccccc1	x	i	x	x	x	x
O=C(CC(SCc1ccco1)c1ccc(O)cc1)c1cccs1 (centres undefined)	i	i	-4.8*	-14	i	i
Clc1ccc(Cn2c(-c3cccnc3Cl)nc3ccccc32)cc1	i	i	-5.3*	-13	i	i
CN(/N=C/c1ccc(-c2ccc([N+](=O)[O-])cc2)o1)c1ccccc1	i	i	-1	-6	8*	i
CC(=O)c1ccc(N2CCN(C(=O)/C=C/c3ccc(S(=O)(=O)NCc4ccco4)cc3)CC2)cc1	i	i	0.05	4.9*	i	i

High-throughput results (PubChem BioAssay)
